These results are taken from ChEMBL document CHEMBL4270565, “Design, synthesis and antimicrobial evaluation of propylene-tethered ciprofloxacin-isatin hybrids” (Eur J Med Chem, 2018).

A word on the MIC90: it is the lowest concentration that inhibits either 90% of growth or 90% of the strains tested, depending on the study. The CC50 is the concentration that lowers cell viability or growth by half.

Converted amounts (≈) assume the structure as drawn.

In data set [1] the test system is Enterobacter cloacae. As to the kind of experiment: Antibacterial activity against Enterobacter cloacae ATCC 43560 after 18 to 24 hrs by two-fold serial dilution method. In kind it is functional.
The subject of data set [2] is Klebsiella aerogenes. As to the kind of experiment: Antibacterial activity against Enterobacter aerogenes ATCC 13048 after 18 to 24 hrs by two-fold serial dilution method. In kind it is functional. In a few lines:
(§1)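 Agar two-fold dilution MIC. Compounds were dissolved in 0.1 N NaOH and water, then serially diluted in melted Mueller-Hinton agar, with top concentrations starting at 128. Plates were inoculated at about 10 cfu and incubated at 35 °C for 18–24 h. MIC was taken as the lowest concentration giving 90% inhibition of growth.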

For data set [3], the system named is Klebsiella pneumoniae. The data set is described as follows: Antibacterial activity against extended-spectrum beta-lactamase harboring Klebsiella pneumoniae ATCC 700603 after 18 to 24 hrs by two-fold serial dilution method. In kind it is functional. In a few lines: (§2)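 Agar two-fold serial dilution in Mueller-Hinton agar. Strains came from the Chinese Center for Disease Control and Prevention. Compounds were dissolved in 0.1 N NaOH and water, then diluted in melted agar to final levels stepping down from 128. Plates were inoculated with bacterial cfu and incubated at 35 C for 18–24 h. MIC is the lowest concentration giving 90% growth inhibition.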

Data set [4] relates to Enterococcus faecium. The data set is described as follows: Antibacterial activity against Enterococcus faecium 13-7 after 18 to 24 hrs by two-fold serial dilution method. The class given is functional. In a few lines:
as §1

The subject of data set [5] is Proteus mirabilis. The data set is described as follows: Antibacterial activity against Proteus mirabilis 13-1 after 18 to 24 hrs by two-fold serial dilution method. The class given is functional. In a few lines: as §1
The subject of data set [6] is Staphylococcus epidermidis. As to the kind of experiment: Antibacterial activity against methicillin-resistant Staphylococcus epidermidis 13-3 after 18 to 24 hrs by two-fold serial dilution method. In kind it is functional. In a few lines: as §2
In data set [7] the test system is Staphylococcus aureus. As to the kind of experiment: Antibacterial activity against methicillin-resistant Staphylococcus aureus ATCC 33591 after 18 to 24 hrs by two-fold serial dilution method. The class given is functional. In a few lines:
as §2

Data set [8] relates to Citrobacter freundii. As to the kind of experiment: Antibacterial activity against extended-spectrum beta-lactamase harboring Citrobacter freundii ATCC 43864 after 18 to 24 hrs by two-fold serial dilution method. In kind it is functional. In a few lines: as §2
The subject of data set [9] is Enterococcus faecalis. As to the kind of experiment: Antibacterial activity against Enterococcus faecalis ATCC 29212 after 18 to 24 hrs by two-fold serial dilution method. The class given is functional. In a few lines:
as §1

The test system of data set [10] is Acinetobacter calcoaceticus. The data set is described as follows: Antibacterial activity against Acinetobacter calcoaceticus ATCC 19606 after 18 to 24 hrs by two-fold serial dilution method. The class given is functional. In a few lines:
as §1

Data set [11] concerns Staphylococcus aureus. As to the kind of experiment: Antibacterial activity against methicillin-sensitive Staphylococcus aureus ATCC 29213 after 18 to 24 hrs by two-fold serial dilution method. In kind it is functional. In a few lines:
as §2

For data set [12], the system named is Enterococcus faecium. As to the kind of experiment: Antibacterial activity against Enterococcus faecium ATCC 700221 after 18 to 24 hrs by two-fold serial dilution method. In kind it is functional. In a few lines:
as §1

Data set [13] relates to Pseudomonas aeruginosa. As to the kind of experiment: Antibacterial activity against Pseudomonas aeruginosa ATCC 27853 after 18 to 24 hrs by two-fold serial dilution method. In kind it is functional. In a few lines: as §1
For data set [14], the system named is Escherichia coli. The data set is described as follows: Antibacterial activity against extended-spectrum beta-lactamase deficient Escherichia coli ATCC 25922 after 18 to 24 hrs by two-fold serial dilution method. The class given is functional. In a few lines:
as §1

A short description of data set [15]: Cytotoxicity against African green monkey Vero cells assessed as reduction in cell viability after 72 hrs by MTT assay. In kind it is cell-based. As to conditions: chlorocebus sabaeus. In a few lines: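 VERO cells were kept in MEM with Earle's salts and 10% FBS at 37 °C, 5% CO2. They were seeded in 96-well plates and allowed to recover for 24 h. Cells were then exposed to compounds in DMSO over a series from 1000 down to 4 for 72 h. Viability was read by MTT, and CC50 was calculated by Bliss analysis.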
Background: Tetrazolium dyes change colour on reduction, which living cells bring about.

The subject of data set [16] is Proteus vulgaris. As to the kind of experiment: Antibacterial activity against Proteus vulgaris ATCC 29905 after 18 to 24 hrs by two-fold serial dilution method. The class given is functional. In a few lines:
as §1

The subject of data set [17] is Serratia marcescens. The data set is described as follows: Antibacterial activity against Serratia marcescens ATCC 21074 after 18 to 24 hrs by two-fold serial dilution method. In kind it is functional. In a few lines: as §1
Data set [18] concerns Staphylococcus epidermidis. As to the kind of experiment: Antibacterial activity against methicillin-sensitive Staphylococcus epidermidis ATCC 12228 after 18 to 24 hrs by two-fold serial dilution method. In kind it is functional. In a few lines: as §1
Data set [19] deals with Morganella morganii. The data set is described as follows: Antibacterial activity against Morganella morganii ATCC 25830 after 18 to 24 hrs by two-fold serial dilution method. In kind it is functional. In a few lines:
as §1

Data set [20] concerns Escherichia coli. As to the kind of experiment: Antibacterial activity against extended-spectrum beta-lactamase harboring Escherichia coli ATCC 35218 after 18 to 24 hrs by two-fold serial dilution method. The class given is functional. In a few lines: as §2
For data set [21], the system named is Klebsiella pneumoniae. The data set is described as follows: Antibacterial activity against extended-spectrum beta-lactamase deficient Klebsiella pneumoniae 15-2 after 18 to 24 hrs by two-fold serial dilution method. In kind it is functional. In a few lines:
as §1

In data set [22] the test system is Providencia rettgeri. As to the kind of experiment: Antibacterial activity against Providencia rettgeri ATCC 31052 after 18 to 24 hrs by two-fold serial dilution method. In kind it is functional. In a few lines: as §1
For data set [23], the system named is Stenotrophomonas maltophilia. As to the kind of experiment: Antibacterial activity against Stenotrophomonas maltophilia ATCC 13636 after 18 to 24 hrs by two-fold serial dilution method. In kind it is functional. In a few lines:
as §1

Data set [24] relates to Enterococcus faecalis. The data set is described as follows: Antibacterial activity against Enterococcus faecalis ATCC 51299 after 18 to 24 hrs by two-fold serial dilution method. The class given is functional. In a few lines:
as §1

Data set [25] has as its system Mycobacterium tuberculosis. The data set is described as follows: Antimycobacterial activity against Mycobacterium tuberculosis H37Rv after 7 days. As to conditions: 168 h. In kind it is functional. In a few lines:
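Rapid direct susceptibility test in 48-well plates. Two-fold dilutions of compound from DMSO stocks were mixed with an equal volume of bacterial suspension. Medium-only wells served as growth controls and water-only wells as no-growth controls. Plates were sealed and held at 37 C in a humid box, and controls were checked at 3 days. MIC (90% growth inhibition) was read visually by high-magnification observation of the cells and re-read at 7 days.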

On to `O=C1C(=O)N(CCCN2CCN(c3cc4c(cc3F)c(=O)c(C(=O)O)cn4C3CC3)CC2)c2ccccc21`, for which the MIC90 is 0.03 mg/L (≈ 0.0579 µM) in data set [1]; no more than 0.03 mg/L in [2]; 1 mg/L (≈ 1.93 µM) in [3]; 64 mg/L (≈ 123 µM) in data set [4]; no more than 0.03 mg/L in data set [5]; 4 mg/L (≈ 7.71 µM) in data set [6]. Moreover, the MIC90 in [7] is 0.25 mg/L (≈ 0.482 µM); in [8], no more than 0.03 mg/L; in [9], 1 mg/L (≈ 1.93 µM); in [10], 1 mg/L (≈ 1.93 µM); in data set [11], 0.25 mg/L (≈ 0.482 µM); in data set [12], 8 mg/L (≈ 15.4 µM). Also, the MIC90 in [13] was 1 mg/L (≈ 1.93 µM); in data set [14], no more than 0.03 mg/L; in data set [16], no more than 0.03 mg/L; in data set [17] it was 0.25 mg/L (≈ 0.482 µM); in [18], 0.25 mg/L (≈ 0.482 µM); in [19], no more than 0.03 mg/L. The MIC90 in data set [20] is no more than 0.03 mg/L; in [21], 0.125 mg/L (≈ 0.241 µM); in data set [22], 0.03 mg/L (≈ 0.0579 µM); in data set [23] it was 0.125 mg/L (≈ 0.241 µM); in [24], 1 mg/L (≈ 1.93 µM); in [25], 0.2 mg/L (≈ 0.386 µM). Further, the CC50 at 72 h in data set [15] amounted to 128 mg/L (≈ 247 µM).

`O=C1C(=O)N(CCCOC(=O)c2cn(C3CC3)c3cc(N4CCN(CCCN5C(=O)C(=O)c6ccccc65)CC4)c(F)cc3c2=O)c2ccccc21`: the MIC90 in data set [1] is 128 mg/L (≈ 181 µM); in data set [2], 64 mg/L (≈ 90.7 µM); in data set [3], 64 mg/L (≈ 90.7 µM); in data set [4], greater than 128 mg/L; in data set [5], 64 mg/L (≈ 90.7 µM); in [6], greater than 128 mg/L. Also, the MIC90 in data set [7] was greater than 128 mg/L; in [8], 64 mg/L (≈ 90.7 µM); in [9], 64 mg/L (≈ 90.7 µM); in [10], 128 mg/L (≈ 181 µM); in data set [11], 128 mg/L (≈ 181 µM); in [12] it was greater than 128 mg/L. Moreover, the MIC90 in data set [13] is greater than 128 mg/L; in [14] it was 4 mg/L (≈ 5.67 µM); in data set [16], 64 mg/L (≈ 90.7 µM); in data set [17], 32 mg/L (≈ 45.3 µM); in data set [18], 64 mg/L (≈ 90.7 µM); in [19], 64 mg/L (≈ 90.7 µM). Further, the MIC90 in data set [20] was 16 mg/L (≈ 22.7 µM); in data set [21], 64 mg/L (≈ 90.7 µM); in [22], 128 mg/L (≈ 181 µM); in data set [23], greater than 128 mg/L; in data set [24], greater than 128 mg/L; in [25], 12.5 mg/L (≈ 17.7 µM). Also, the CC50 at 72 h in data set [15] was found to be 32 mg/L (≈ 45.3 µM).

For `CO[C@H]1/C=C/O[C@@]2(C)Oc3c(C)c(O)c4c(O)c(c(/C=N/N5CCN(C)CC5)c(O)c4c3C2=O)NC(=O)/C(C)=C\C=C\[C@H](C)[C@H](O)[C@@H](C)[C@@H](O)[C@@H](C)[C@H](OC(C)=O)[C@@H]1C` [RIFAMPIN], the MIC90 in data set [25] amounted to 0.39 mg/L (≈ 0.474 µM).

On to `C[C@H]1COc2c(N3CCN(C)CC3)c(F)cc3c(=O)c(C(=O)O)cn1c23.C[C@H]1COc2c(N3CCN(C)CC3)c(F)cc3c(=O)c(C(=O)O)cn1c23.O` [LEVOFLOXACIN], for which the MIC90 was no more than 0.03 mg/L in [1]; 0.06 mg/L in data set [2]; 0.5 mg/L in [3]; 64 mg/L in [4]; no more than 0.03 mg/L in data set [5]; 4 mg/L in data set [6]. For the same compound, the MIC90 was 0.125 mg/L in [7]; no more than 0.03 mg/L in data set [8]; 1 mg/L in data set [9]; 0.125 mg/L in [10]; 0.125 mg/L in data set [11]; 16 mg/L in data set [12]. The MIC90 in [13] is 2 mg/L; in data set [14] it was no more than 0.03 mg/L; in data set [16], no more than 0.03 mg/L; in data set [17], 0.125 mg/L; in [18], 0.125 mg/L; in data set [19], no more than 0.03 mg/L. Also, the MIC90 in data set [20] is no more than 0.03 mg/L; in [21], no more than 0.03 mg/L; in data set [22] it was no more than 0.03 mg/L; in data set [23], 1 mg/L; in [24], 1 mg/L.
